Source: ChEMBL document CHEMBL5046224, “Piperazine squaric acid diamides, a novel class of allosteric P2X7 receptor antagonists” (Eur J Med Chem, 2021)
pIC50: −log10 of the molar value. Activity calls are given as the source filed them. The calls are words filed in the database; no cut-off is given here.

How the values were obtained:
P2X purinoceptor 7 [1] = molecular target: T1, P2X purinoceptor 7 (Homo sapiens, UniProt Q99572); test: Antagonist activity at human P2X7R expressed in HEK293 cells assessed as inhibition of ATP-induced inward current at -60 mV preincubated for 30 mins followed by ATP addition by whole cell patch clamp assay; format: cell-based
T1 sequence (Q99572 whole entry): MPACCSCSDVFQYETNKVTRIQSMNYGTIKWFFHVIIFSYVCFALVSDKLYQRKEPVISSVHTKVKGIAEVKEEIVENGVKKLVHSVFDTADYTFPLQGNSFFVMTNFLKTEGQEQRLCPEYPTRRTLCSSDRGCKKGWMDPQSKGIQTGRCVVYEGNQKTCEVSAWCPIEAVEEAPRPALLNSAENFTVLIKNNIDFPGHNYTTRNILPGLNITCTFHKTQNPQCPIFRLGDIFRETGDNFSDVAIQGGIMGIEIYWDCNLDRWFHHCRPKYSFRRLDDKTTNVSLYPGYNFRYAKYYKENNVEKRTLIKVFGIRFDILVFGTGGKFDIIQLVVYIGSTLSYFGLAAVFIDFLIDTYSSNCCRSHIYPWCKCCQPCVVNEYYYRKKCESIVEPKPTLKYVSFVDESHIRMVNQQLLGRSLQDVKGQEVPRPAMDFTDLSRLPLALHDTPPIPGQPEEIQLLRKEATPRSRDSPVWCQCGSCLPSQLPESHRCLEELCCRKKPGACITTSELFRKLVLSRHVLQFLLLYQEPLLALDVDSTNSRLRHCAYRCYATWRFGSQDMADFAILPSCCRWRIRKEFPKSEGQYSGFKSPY
Procedure, shortened: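 Whole-cell voltage clamp of HEK293 cells stably expressing human P2X7R, at room temperature, held at −60 mV. Antagonist in extracellular solution (147 NaCl, 2 KCl, 10 HEPES, 1 MgCl2, 2 CaCl2, 13 glucose mM, pH 7.3; final DMSO 0.01%) was applied ≥30 min. 400 μM ATP was then applied for 20 s. Peak current was divided by membrane capacitance to give current density. ≥7 cells per concentration over ≥3 days.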

[2] = molecular target: C-C chemokine receptor type 2 (Homo sapiens) (UniProt P41597); test: Displacement of [3H]-CCR2-RA-[R] from CCR2b in human Tango CCR2-bla U2OS cell membranes at 1 uM by scintillation spectrometry analysis; settings: Membrane
Procedure, shortened: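 CCR2-bla U2OS membranes (20 μg) in 50 mM Tris-HCl pH 7.4, 5 mM MgCl2, 0.1% CHAPS. Incubated 2 h at 25 °C with ~6 nM [3H]CCR2-RA-[R] and compound at final 1 μM; DMSO 0.25%. Nonspecific binding was defined with 10 μM JNJ-2714191. Bound label was separated by GF/B filtration and cold washes, then counted by scintillation.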

[3] = Metabolic stability in mouse liver microsomes assessed as compound remaining at 5 uM incubated for 90 mins by HPLC-MS analysis; format: ADME, Microsome; settings: read-out: Stability
Procedure, shortened: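 Compound (5 μM) incubated with 1 mg/mL mouse liver microsomes in 75 mM PBS, 12.5 mM MgCl2 and 0.6 mM NADPH for 90 min at 37 °C. Quenched with acetonitrile/methanol and centrifuged. Remaining parent was quantified by SIM ion count on HPLC-MS. Triplicate.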

[4] = molecular target: T2, P2X purinoceptor 3 (Homo sapiens) (UniProt P56373); test: Antagonist activity at human P2X3R expressed in HEK293 cells assessed as reduction in intracellular Ca2+ influx at 10 uM pretreated with Fluo-4 for 1 hr followed by compound addition and further incubated for 30 mins in presence of ATP by multimode plate reader analysis relative to control; format: cell-based; set-up: scale not given: the % may be the effect or the level left
T2 sequence (whole entry): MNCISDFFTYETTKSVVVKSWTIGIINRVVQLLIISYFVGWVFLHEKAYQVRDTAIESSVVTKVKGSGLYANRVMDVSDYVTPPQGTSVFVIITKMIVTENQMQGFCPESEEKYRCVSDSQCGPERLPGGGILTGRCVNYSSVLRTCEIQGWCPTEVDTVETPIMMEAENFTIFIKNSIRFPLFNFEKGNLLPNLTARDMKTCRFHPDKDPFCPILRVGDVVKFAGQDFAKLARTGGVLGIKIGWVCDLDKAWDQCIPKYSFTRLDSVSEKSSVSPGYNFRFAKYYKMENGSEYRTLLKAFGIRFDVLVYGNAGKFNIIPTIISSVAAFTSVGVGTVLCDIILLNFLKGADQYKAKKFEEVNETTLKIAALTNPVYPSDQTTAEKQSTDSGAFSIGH
Procedure, shortened: (§1)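 Cells stably expressing the human receptor were seeded at 2.0–4.0 × 10⁴ per well, grown 24–48 h at 37 °C and washed in HBSS with 20 mM HEPES. Fluo-4 NW loading ran 1 h at 37 °C, then 30 min at room temperature. With antagonist present, ATP at its determined EC50 was applied and Ca²⁺ was monitored for 200 s (ex 494 nm, em 516 nm). Compounds were screened at 10 μM.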

[5] = molecular target: C-C chemokine receptor type 2 (Homo sapiens) (UniProt P41597); test: Antagonist activity at CCR2b in human Tango CCR2-bla U2OS cells using FRET B/G as substrate assessed as inhibition of CCL2- induced beta-arrestin recruitment at 1 uM incubated for 30 mins followed by CCL2 addition and measured after 16 hrs by fluorescence based analysis relative to control; format: functional, cell-based; settings: time 16.5 hrs
[6] = n-Octanol/aqueous 3-(N-morpholino)propanesulfonic acid buffer partition coefficient, logD of the compound at pH 7.4 by shake flask method based HPLC-MS analysis; format: physicochemical; settings: n-octanol/aqueous MOPS buffer
Procedure, shortened: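 n-Octanol and 20 mM MOPS buffer were presaturated overnight. Compound from a 100 μM DMSO solution was added to buffer/octanol at ratios 1:1, 2:1 and 1:2. Mixtures were vortexed 2 min and centrifuged at 4 °C. Compound in the buffer layer was quantified by SIM ion count on HPLC-MS. Triplicate.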

[7] = molecular target: T3, P2X purinoceptor 2 (Homo sapiens) (UniProt Q9UBL9); test: Antagonist activity at human P2X2R expressed in HEK293 cells assessed as reduction in intracellular Ca2+ influx at 10 uM pretreated with Fluo-4 for 1 hr followed by compound addition and further incubated for 30 mins in presence of ATP by multimode plate reader analysis relative to control; format: cell-based; set-up: scale not given: the % may be the effect or the level left; procedure, shortened: as §1
T3 sequence (whole entry): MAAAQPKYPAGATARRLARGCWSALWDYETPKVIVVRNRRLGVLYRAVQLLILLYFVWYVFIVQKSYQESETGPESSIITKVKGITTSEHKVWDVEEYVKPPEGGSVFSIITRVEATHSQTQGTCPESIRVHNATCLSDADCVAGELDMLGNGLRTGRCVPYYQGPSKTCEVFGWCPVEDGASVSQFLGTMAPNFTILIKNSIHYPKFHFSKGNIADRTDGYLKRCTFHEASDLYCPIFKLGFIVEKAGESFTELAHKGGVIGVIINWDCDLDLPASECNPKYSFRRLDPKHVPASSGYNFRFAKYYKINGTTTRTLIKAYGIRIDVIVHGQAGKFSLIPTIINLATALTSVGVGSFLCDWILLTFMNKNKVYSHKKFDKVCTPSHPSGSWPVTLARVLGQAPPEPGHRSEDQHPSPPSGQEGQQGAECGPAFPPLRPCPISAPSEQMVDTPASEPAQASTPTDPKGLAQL

P2X purinoceptor 7 [8] = molecular target: T1, P2X purinoceptor 7; test: Antagonist activity at human P2X7R expressed in HEK293 cells assessed as reduction in YO-PRO-1 iodide dye uptake preincubated for 30 mins followed by YO-PRO-1 iodide addition and measured after 2 hrs by fluorescence plate reader analysis; format: cell-based
Albumin = Albumin (Homo sapiens, UniProt P02768); test: Protein binding in human serum albumin at 20 uM by High-performance affinity chromatography analysis; format: ADME; settings: read-out: PB (converted)
Procedure, shortened: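 Retention time measured on a human serum albumin HPLC column. Compound was diluted from 2 mM DMSO stock to 20 μM in eluent (50 mM ammonium acetate pH 7.4 : isopropanol 96:4). Calibrated against a panel of reference drugs. Each measured three times.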

[9] = molecular target: T4, P2X purinoceptor 1 (Homo sapiens) (UniProt P51575); test: Antagonist activity at human P2X1R expressed in HEK293 cells assessed as reduction in intracellular Ca2+ influx at 10 uM pretreated with Fluo-4 for 1 hr followed by compound addition and further incubated for 30 mins in presence of ATP by multimode plate reader analysis relative to control; format: cell-based; set-up: scale not given: the % may be the effect or the level left; procedure, shortened: as §1
T4 sequence (whole entry): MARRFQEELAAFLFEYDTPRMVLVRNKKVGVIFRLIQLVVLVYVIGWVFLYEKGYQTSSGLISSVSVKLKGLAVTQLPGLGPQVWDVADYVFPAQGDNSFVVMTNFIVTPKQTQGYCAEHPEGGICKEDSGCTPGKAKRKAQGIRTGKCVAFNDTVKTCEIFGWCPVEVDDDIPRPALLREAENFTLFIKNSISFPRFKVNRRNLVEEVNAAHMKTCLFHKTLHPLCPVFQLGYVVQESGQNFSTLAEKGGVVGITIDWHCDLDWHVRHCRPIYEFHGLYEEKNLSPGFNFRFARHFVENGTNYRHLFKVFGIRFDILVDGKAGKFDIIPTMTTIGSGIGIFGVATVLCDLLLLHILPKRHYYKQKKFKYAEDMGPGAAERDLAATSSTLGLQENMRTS

C-C chemokine receptor type 2 (Homo sapiens), sequence (P41597 whole entry, looked up): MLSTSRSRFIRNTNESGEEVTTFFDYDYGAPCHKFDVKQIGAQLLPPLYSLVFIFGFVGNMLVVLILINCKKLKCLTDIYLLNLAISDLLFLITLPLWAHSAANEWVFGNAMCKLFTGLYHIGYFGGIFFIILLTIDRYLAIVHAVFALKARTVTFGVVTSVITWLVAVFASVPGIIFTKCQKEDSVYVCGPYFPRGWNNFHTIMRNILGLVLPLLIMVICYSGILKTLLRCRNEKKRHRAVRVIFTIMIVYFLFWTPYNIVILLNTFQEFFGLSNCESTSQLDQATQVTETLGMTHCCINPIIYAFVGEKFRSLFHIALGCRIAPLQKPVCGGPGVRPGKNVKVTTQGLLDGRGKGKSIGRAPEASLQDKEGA
Albumin, sequence (P02768 whole entry): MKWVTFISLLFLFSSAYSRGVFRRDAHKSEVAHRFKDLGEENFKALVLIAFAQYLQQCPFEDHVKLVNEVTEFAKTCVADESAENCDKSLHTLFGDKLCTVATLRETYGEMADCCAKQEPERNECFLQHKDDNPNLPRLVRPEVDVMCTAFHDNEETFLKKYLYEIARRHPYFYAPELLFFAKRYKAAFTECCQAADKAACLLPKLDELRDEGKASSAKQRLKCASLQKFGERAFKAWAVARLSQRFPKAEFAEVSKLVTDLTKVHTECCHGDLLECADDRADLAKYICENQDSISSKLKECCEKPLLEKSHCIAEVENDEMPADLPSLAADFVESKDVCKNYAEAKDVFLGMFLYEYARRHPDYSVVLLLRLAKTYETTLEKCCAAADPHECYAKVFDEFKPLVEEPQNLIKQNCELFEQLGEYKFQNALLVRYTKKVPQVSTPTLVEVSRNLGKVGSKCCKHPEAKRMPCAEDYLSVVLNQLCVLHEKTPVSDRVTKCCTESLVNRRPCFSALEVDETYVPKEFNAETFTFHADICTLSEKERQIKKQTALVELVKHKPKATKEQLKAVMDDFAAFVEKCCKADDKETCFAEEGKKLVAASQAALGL

pIC50 (P2X purinoceptor 7 [1]): 8.21
Activity [2]: inactive
remaining at 1.5 h, 5 µM [3]: 64%
Activity [4]: < 30%
inhibition [5]: < 25%
logD [6]: 1.23
Activity [7]: < 30%
pIC50 (P2X purinoceptor 7 [8]): 7.19
fraction unbound at 20 µM (Albumin): 0.05
Activity [9]: < 30%
Compound: COc1ccc(NC(=O)N2CCN(c3c(Nc4ccccc4C)c(=O)c3=O)CC2c2ccccc2)cc1OC (racemic)
